Published values pooled from the literature.
Each line is one published result; the experiments were not run side by side.
Target: Aurora kinase C (AURKC, Homo sapiens, UniProt Q9UQB9)
Residues used in one study (Q9UQB9 1-309): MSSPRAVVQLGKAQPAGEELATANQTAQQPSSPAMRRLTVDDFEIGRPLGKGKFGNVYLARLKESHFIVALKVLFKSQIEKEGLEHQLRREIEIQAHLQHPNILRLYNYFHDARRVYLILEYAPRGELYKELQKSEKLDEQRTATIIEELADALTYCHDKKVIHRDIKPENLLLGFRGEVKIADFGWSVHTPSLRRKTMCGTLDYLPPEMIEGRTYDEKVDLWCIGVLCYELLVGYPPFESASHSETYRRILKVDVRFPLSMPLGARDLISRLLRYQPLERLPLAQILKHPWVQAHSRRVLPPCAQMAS

SMILES	observed	mode	technique	tested at	quantity	value
Cn1cc(-c2cc(F)cc(N3CCn4c(cc5c4CCCC5)C3=O)c2CO)cc(Nc2ccc(N3CCN(C4COC4)CC3)cn2)c1=O	enzyme activity	inhibitor	–	0.1 µM	inhibition	5%
CC(C)(C)c1cc(C=C(C#N)C#N)cc(Br)c1O	enzyme activity	inhibitor	–	0.5 µM	remaining activity	87.6%
Cn1cc(-c2cccc(N3CCc4c(sc5c4CC(C)(C)C5)C3=O)c2CO)cc(Nc2ccncn2)c1=O	enzyme activity	inhibitor	–	1 µM	inhibition	5%
N#CC1(c2ccccn2)CCN(Cc2cc(C(=O)O)c(=O)n3ccccc23)CC1	cell-free assay	–	competition with immobilised ligand	1 µM	remaining binding	94%
O=c1[nH]c2ccccc2n1C1CCN(Cc2ccc(-c3[nH]c4cc5ncnc5cc4nc3-c3ccccc3)cc2)CC1	cell-free assay	–	–	0.5 µM	remaining signal	96%
COc1cc(Nc2ncc(F)c(Nc3ccc4c(n3)NC(=O)C(C)(C)O4)n2)cc(OC)c1OC	binding	–	competition with immobilised ligand	10 µM	inhibition	95%
Cn1cncc1[C@](O)(COc1ccc(C#N)cc1-c1ccc(OC(F)(F)F)cc1)c1ccc(C#N)cc1	cell-free assay	–	competition with immobilised ligand	1 µM	remaining binding	100%
Nc1ncc(-c2nc(N3CCOCC3)nc(N3CCOCC3)n2)c(C(F)F)n1	binding	–	competition with immobilised ligand	10 µM	remaining binding	91%
COc1ncccc1-c1cnn2ccc(N3CCN(C(=O)OC(C)C)CC3)nc12	binding	–	competition with immobilised ligand	1 µM	remaining binding	56%
C#Cc1n[nH]c2c(-c3cn(C(C)c4ccccn4)c(=O)[nH]c3=O)cc(F)cc12 (stereo not shown)	enzyme activity	inhibitor	–	1 µM	inhibition	1.7%
